From ChEMBL document CHEMBL1141608, “Azaterphenyl diamidines as antileishmanial agents” (Bioorg Med Chem Lett, 2008)
Activity calls are given as the source filed them. The calls are words filed in the database; no cut-off is given here.

Key:
[1] = tested on: Leishmania donovani; test: Antileishmanial activity against Leishmania donovani axenic amastigotes; assay type: functional, organism-based
Summary of the method: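 Axenic L. donovani amastigotes; IC50 is the mean of at least two independent assays.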

[2] = tested on: L6; test: Cytotoxicity against rat L6 cells; assay type: cell-based
[3] = tested on: Leishmania amazonensis; test: Antileishmanial activity against Leishmania amazonensis in mouse J774 cells
[4] = tested on: Leishmania amazonensis; test: Antileishmanial activity against Leishmania amazonensis in mouse J774 cells at <5 uM
[5] = tested on: Leishmania donovani; test: Induction of kinetoplast disintegration in Leishmania donovani axenic amastigotes at […] after 24 hrs; assay type: functional, organism-based
[6] = tested on: J774; test: Cytotoxicity against mouse J774 cells; assay type: cell-based
[7] = tested on: Leishmania donovani; test: Induction of mitochondrial dilation in Leishmania donovani axenic amastigotes at […] after 24 hrs; assay type: functional, organism-based
[8] = Binding affinity to poly(dA-dT)2 assessed as melting temperature

Row | Compound | IC50 [1] [nM] | IC50 [2] [nM] | further results
1 | N=C(N)c1ccc(-c2ccc(-c3ccc(C(=N)N)cc3)nn2)cc1 | 720 | 31000 | –
2 | C[C@@H]1[C@H](O)[C@@H](C)/C=C/C=C/C=C/C=C/C=C/C=C/C=C/[C@H](O[C@@H]2O[C@H](C)[C@@H](O)[C@H](N)[C@@H]2O)C[C@@H]2O[C@](O)(C[C@@H](O)C[C@@H](O)[C@H](O)CC[C@@H](O)C[C@@H](O)CC(=O)O[C@H]1C)C[C@H](O)[C@H]2C(=O)O (stereo in doubt) [AMPHOTERICIN B] | – | – | IC50 [3]: 46 nM
3 | N=C(N)c1ccc(-c2ccc(-c3cnc(C(=N)N)nc3)cc2)cc1 | 200 | 4700 | –
4 | N=C(N)c1ccc(-c2ccc(-c3cnc(C(=N)N)nc3)cn2)cc1 | 2600 | 6400 | –
5 | N=C(N)c1ccc(-c2ccc(-c3ccc(C(=N)N)cc3)cc2)cc1 | 270 | 22000 | Activity [4]: inactive; Activity [5]: Active; Activity [6]: Toxic; Activity [7]: Active
6 | N=C(N)c1ccc(-c2cnc(-c3ccc(C(=N)N)nc3)nc2)cn1 | 1800 | 5300 | ΔTm [8]: 6.8 °C
7 | N=C(N)c1ccc(-c2ccc(-c3ccc(C(=N)N)nc3)cn2)cc1 | 510 | 20000 | –
8 | N=C(N)c1ncc(-c2ccc(-c3cnc(C(=N)N)nc3)cc2)cn1 | 1700 | 2200 | –
9 | N=C(N)c1ccc(-c2ccc(-c3ccc(C(=N)N)cn3)cc2)cc1 | 1400 | 27000 | –
10 | N=C(N)c1ccc(-c2ccc(-c3ccc(C(=N)N)cc3)c(F)c2)cc1 | 340 | 6400 | ΔTm [8]: 15.1 °C
11 | N=C(N)c1ccc(-c2ccc(-c3ccc(C(=N)N)cn3)cc2)nc1 | > 100000 | – | –
12 | N=C(N)c1ccc(-c2cnc(-c3ccc(C(=N)N)cc3)cn2)cc1 | 560 | 43000 | –
13 | N=C(N)c1ccc(-c2ccc(-c3ccc(C(=N)N)cc3)nc2)cc1 | 820 | 50000 | –
14 | N=C(N)c1cnc(-c2ccc(-c3cnc(C(=N)N)cn3)cc2)cn1 | – | 47000 | –
15 | N=C(N)c1ccc(-c2ccc(-c3cnc(C(=N)N)cn3)cn2)cc1 | 16000 | 93000 | –
16 | N=C(N)c1ccc(-c2ccc(-c3ccc(C(=N)N)nc3)cc2)cn1 | 63 | 1200 | Activity [4]: inactive; Activity [6]: Toxic
17 | N=C(N)c1ccc(-c2cnc(-c3ccc(C(=N)N)cc3)nc2)cc1 | 1100 | 41000 | –
18 | N=C(N)c1ccc(-c2ccc(-c3ccc(C(=N)N)nc3)cc2)cc1 | 84 | 2800 | –
19 | N=C(N)c1ccc(-c2ccc(-c3ccc(C(=N)N)cn3)cn2)cc1 | 6800 | 28000 | –
